The source of these data is ChEMBL document CHEMBL4261646, “Bisphosphonate Inhibitors of Mammalian Glycolytic Aldolase” (J Med Chem, 2018).

Each structure is given as a SMILES string. pEC50, pIC50, pKi: −log10 of the molar value. Active and inactive are the calls of the source. The rule behind the calls is not given here.

A short description of data set [1]: Dual competitive-inhibition of fructose-bisphosphate aldolase (unknown origin) using FBP as substrate and […] in presence of constant enzyme concentration by UV-Vis spectrophotometry dependent TIM/GDH coupled assay based double-reciprocal plot analysis. Details: species or system Homo sapiens. In outline:
(§1)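 Recombinant rabbit muscle aldolase was expressed in E. coli BL21-SI. Cleavage of FBP was coupled to TIM/GDH, and NADH oxidation was followed at 340 nm at 25 °C. Buffer was 50 mM Tris-acetate pH 7.5 with 1 mM EDTA and 0.3 mM NADH. Initial rates were fitted to a two-site reversible linear competitive model. At least three independent assays.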

A short description of data set [2]: Dual competitive-inhibition of fructose-bisphosphate aldolase (unknown origin) assessed as inhibition constant for two competitive binding sites in enzyme active site using FBP as substrate and […] in presence of constant enzyme concentration by UV-Vis spectrophotometry dependent TIM/GDH coupled assay based double-reciprocal plot analysis. Details: species or system Homo sapiens. In outline:
as §1

The nature of data set [3]: Inhibition of rabbit muscle fructose-bisphosphate aldolase using FBP as substrate and NADH by spectrophotometry based coupled enzyme assay. Details: species or system Oryctolagus cuniculus. In outline: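 Recombinant rabbit muscle aldolase was expressed in E. coli. FBP cleavage was coupled to triose-phosphate isomerase/glycerol-3-phosphate dehydrogenase, and NADH oxidation was read at 340 nm at 25 °C. Buffer was 50 mM Tris-acetate pH 7.5 with 1 mM EDTA and 0.3 mM NADH. Reactions were started by adding enzyme. At least three independent assays.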

A short description of data set [4]: Competitive-inhibition of fructose-bisphosphate aldolase (unknown origin) using FBP as substrate and […] in presence of constant enzyme concentration by UV-Vis spectrophotometry dependent TIM/GDH coupled assay based double-reciprocal plot analysis. Details: species or system Homo sapiens. The method, boiled down: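 Recombinant rabbit muscle aldolase at 0.01 μg/mL in TIM/GDH-coupled assay (NADH oxidation at 340 nm, 25 °C, Tris-acetate pH 7.5, 0.3 mM NADH).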

For data set [5], the system named is HeLa. The data set can be described thus: Growth inhibition of human HeLa cells at 1 to 50 uM after 24 to 72 hrs by trypan blue exclusion assay. The format is functional, cell-based. The method, boiled down: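 HeLa cells were seeded at 3 x 10^5 cells/plate and grown in DMEM at 37 °C/5% CO2 with filter-sterilized inhibitor for 24, 48 or 72 h. Cells were trypsinized (0.25%), pelleted and resuspended. Total cells were counted by Trypan blue exclusion on a hemocytometer. At least three independent experiments; Student's two-tailed t-test.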

Data set [6] is described as follows: Inhibition of fructose-bisphosphate aldolase (unknown origin). Details: species or system Homo sapiens.
Data set [7] in a line: Inhibition of fructose-bisphosphate aldolase (unknown origin) using FBP as substrate and NADH preincubated for 0 mins followed by substrate addition by UV-Vis spectrophotometry based TIM/GDH coupled assay. The arrangement: species or system Homo sapiens. The method, boiled down: (§2)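 Recombinant rabbit muscle aldolase was pre-incubated for the listed time with inhibitor at 0.01–20 μM, then assayed with 10 μM FBP. Cleavage was read by TIM/GDH coupling as NADH oxidation at 340 nm, 25 °C, in 50 mM Tris-acetate pH 7.5, 1 mM EDTA, 0.3 mM NADH. IC50 was taken from a 4-parameter fit; at least three independent assays.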

Data set [8] is described as follows: Inhibition of fructose-bisphosphate aldolase (unknown origin) using FBP as substrate and NADH preincubated for 10 mins followed by substrate addition by UV-Vis spectrophotometry based TIM/GDH coupled assay. Details: species or system Homo sapiens. The method, boiled down: as §2
The nature of data set [9]: Inhibition of fructose-bisphosphate aldolase (unknown origin) using FBP as substrate and NADH preincubated for 30 mins followed by substrate addition by UV-Vis spectrophotometry based TIM/GDH coupled assay. Details: species or system Homo sapiens. The method, boiled down: as §2
A short description of data set [10]: Inhibition of fructose-bisphosphate aldolase (unknown origin) using FBP as substrate and NADH preincubated for 90 mins followed by substrate addition by UV-Vis spectrophotometry based TIM/GDH coupled assay. Details: species or system Homo sapiens. In outline: as §2
Data set [11] can be described thus: Inhibition of fructose-bisphosphate aldolase (unknown origin) using FBP as substrate and NADH preincubated for 180 mins followed by substrate addition by UV-Vis spectrophotometry based TIM/GDH coupled assay. Details: species or system Homo sapiens. In outline: as §2
Data set [12] can be described thus: Slow binding inhibition of fructose-bisphosphate aldolase (unknown origin) assessed as dissociation constant using FBP as substrate and NADH by UV-Vis spectrophotometry dependent TIM/GDH coupled assay based Dixon plot analysis. Details: species or system Homo sapiens. In outline:
(§3)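 Recombinant rabbit muscle aldolase, TIM/GDH-coupled NADH oxidation at 340 nm, 25 °C, in Tris-acetate pH 7.5 buffer with 1 mM EDTA and 0.3 mM NADH. Progress curves were recorded with 20–200 μM FBP and 0.5–75 μM inhibitor. Slow-binding constants came from non-linear regression under the Morrison–Walsh model; at least three independent assays.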

The nature of data set [13]: Slow binding inhibition of fructose-bisphosphate aldolase (unknown origin) assessed as overall inhibition constant using FBP as substrate and NADH by UV-Vis spectrophotometry dependent TIM/GDH coupled assay based Dixon plot analysis. The arrangement: species or system Homo sapiens. In outline: as §3
In data set [14] the test system is HeLa. The data set can be described thus: Growth inhibition of human HeLa cells at 50 uM after 72 hrs by trypan blue exclusion assay relative to control. Format: functional. The settings on record: read-out: GI. The method, boiled down:
(§4)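 Cells seeded in DMEM (HeLa 3 x 10^5, HEK293 2 x 10^5 per plate) were kept at 37 °C, 5% CO2 with filter-sterilized compound for 24, 48 or 72 h. Cells were trypsinized and total counts made by Trypan blue exclusion on a hemocytometer. Student's two-tailed t-test; at least three independent experiments.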

Data set [15] concerns HeLa. The data set can be described thus: Growth inhibition of human HeLa cells at 10 uM after 72 hrs by trypan blue exclusion assay relative to control. Format: functional. The settings on record: read-out: GI. In outline: as §4
In a further data set the test system is HEK293. The data set can be described thus: Growth inhibition of HEK293 cells at 1 to 50 uM after 24 to 72 hrs by trypan blue exclusion assay. Format: cell-based. Conditions: human, hek293, 50 µM. The method, boiled down:
as §4

Data set [16] is described as follows: Slow binding inhibition of fructose-bisphosphate aldolase (unknown origin) assessed as dibasic species population adjusted dissociation constant using FBP as substrate and NADH by UV-Vis spectrophotometry dependent TIM/GDH coupled assay based Dixon plot analysis. Details: species or system Homo sapiens. The settings on record: read-out: Ki(app).
Data set [17] in a line: Slow binding inhibition of fructose-bisphosphate aldolase (unknown origin) assessed as dibasic species population adjusted overall inhibition constant using FBP as substrate and NADH by UV-Vis spectrophotometry dependent TIM/GDH coupled assay based Dixon plot analysis. The settings on record: read-out: Ki(app). Details: species or system Homo sapiens.
For data set [18], the system named is HeLa. The data set can be described thus: Growth inhibition of human HeLa cells after 72 hrs by trypan blue exclusion assay relative to control. The format is functional, cell-based. The method, boiled down: as §4
Data set [19] has as its system HeLa. The data set can be described thus: Growth inhibition of human HeLa cells assessed as transport efficiency corrected EC50 for after 72 hrs by trypan blue exclusion assay relative to control. Format: functional, cell-based.

By pKi is commonly meant −log10 of the Ki, conventionally taken in molar units. For `O=P(O)(O)C(c1ccc2cc(O)ccc2c1)P(=O)(O)O`, the pKi was 4.89 in data set [1] and 5.05 in [2].

`O=C(COP(=O)(O)O)[C@@H](O)[C@@H](O)[C@H](O)COP(=O)(O)O` had a negative logarithm of the Ki (pKi) in [3] of 3.92.

With `O=P(O)(O)Oc1ccc(C(P(=O)(O)O)P(=O)(O)O)cc1`, the pKi in data set [4] was 4.38. Further, the “growth inhibition (GI)” value with HeLa [5] is “inactive”.

On to `O=P(O)(O)Oc1ccc2cc(OP(=O)(O)O)ccc2c1`, for which the pKi in [4] and in data set [6] was 6.55 in each case.

One may read the pIC50 as the IC50 on a negative log10 scale, so that one unit is a factor of ten. As a reminder, the pEC50 is the EC50 on a negative log10 scale, so that one unit is a factor of ten. For the molecule `O=P([O-])([O-])Oc1ccc2cc(C(P(=O)([O-])[O-])P(=O)([O-])[O-])ccc2c1.[Li+].[Li+].[Li+].[Li+].[Li+].[Li+]`, the pIC50 was 6.17 in data set [7]; 6.77 in data set [8]; 6.89 in data set [9]; 7.22 in data set [10]; 7.17 in data set [11]. For the same molecule, the pKi is 6.55 in data set [12], 7.42 in data set [13], 7.25 in data set [16] and 8.12 in data set [17]. The inhibition of growth at 50 µM in the data set with HeLa [14] was found to be 50%. Also, the inhibition of growth at 10 µM in the data set on HeLa [15] is 30%. In addition, in the data set on HEK293, the “growth inhibition (GI)” value is reported as “Non-Toxic”. Also, the pEC50 in the data set on HeLa [18] was 4.30; with HeLa [19], 7.12.
